SR-BI HDL uptake: inhibitors of SR-BI mediated HDL lipid uptake, primary screen, ldlA[mSR-BI] cells, fluorescence, single point; Scavenger receptor class B member 1 (Mus musculus), Q61009; ldlA[mSR-BI] CHO cells, DiI-HDL uptake fluorescence, 3 h; inhibition, % at 12.5 µM; actives 0.96% (n = 320,000); AID 488896, 2010;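 active = mean replicate inhibition of at least 70% and a set share of replicates each scoring 70 or more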
Target sequence (Q61009 whole entry, looked up): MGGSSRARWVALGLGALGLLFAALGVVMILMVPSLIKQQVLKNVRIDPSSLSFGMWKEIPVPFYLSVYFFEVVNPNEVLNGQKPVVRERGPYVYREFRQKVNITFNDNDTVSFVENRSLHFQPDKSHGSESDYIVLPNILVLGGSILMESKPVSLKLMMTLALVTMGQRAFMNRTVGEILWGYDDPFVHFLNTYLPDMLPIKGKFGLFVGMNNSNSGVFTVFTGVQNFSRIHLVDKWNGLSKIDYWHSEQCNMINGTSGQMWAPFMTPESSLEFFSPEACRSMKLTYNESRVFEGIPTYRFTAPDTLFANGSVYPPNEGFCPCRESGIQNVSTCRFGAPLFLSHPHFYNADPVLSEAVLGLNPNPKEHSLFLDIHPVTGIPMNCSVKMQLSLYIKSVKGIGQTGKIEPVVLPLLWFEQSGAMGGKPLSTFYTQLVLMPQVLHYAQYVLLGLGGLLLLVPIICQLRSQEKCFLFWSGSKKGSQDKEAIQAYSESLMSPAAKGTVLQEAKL
CDK5 inh: inhibitors of human CDK5/p35 kinase, primary screen, biochemical, single concentration; actives 0.01% (n = 330,000); Cyclin-dependent kinase 5 (Homo sapiens) + Cyclin-dependent kinase 5 activator 1 (Homo …; Recombinant CDK5/p35, ADP-Glo luminescence, 60 min; AID 488839, 2010; inhibition, % at 10 µM;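 active = highest replicate inhibition of at least 50% and at least 75% of replicates reaching 50%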
GSK3A inh: blockers of GSK3A enzyme activity – biochemical, luminescence, cell-free homogeneous, HTS, primary screen; Glycogen synthase kinase-3 alpha (Homo sapiens), P49840; GSK-3 alpha kinase, ADP-Glo luminescence, 60 min; inhibition, % at 10 µM; actives 0.1% (n = 320,000); AID 2650, 2010;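 active = more than half of replicates show inhibition above 20%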;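 note: GST-tagged GSK-3 alpha with peptide substrate and 25 µM ATP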
SR-BI uptake up: activators of SR-BI mediated DiI-HDL uptake, primary screen, ldlA[mSR-BI] CHO cells, DiI fluorescence; 3 h; 100 = double the neutral-control signal; actives 0.096% (n = 320,000); activation, % at 12.5 µM;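 active = mean replicate activation of at least 60% and every replicate at or above 60%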
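System: LDL receptor-deficient CHO ldlA cells overexpressing murine SR-BI | Timing: 3 h uptake period with compound, 37 °C | Medium: HEPES-buffered (25 mM, pH 7.4) F12 plus 0.5% BSA | Dosing: Single-point compound dose | Signal: Bottom-read fluorescence, 550/595 nm | Read-out: Retained DiI signal reflecting DiI-HDL uptake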
GSK3beta inhib: human GSK3beta kinase inhibitors, primary screen, biochemical, cell-free homogeneous, HTS. actives 0.038% (n = 300,000). activity score (negative = inhibition), % at 10 µM. AID 2097, 2009. GST-GSK3beta kinase, ADP-Glo luminescence, 60 min; active compounds read low. Glycogen synthase kinase-3 beta (Homo sapiens), P49841;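 active = more than half of replicate wells score below -50%, meaning over 50% inhibition versus plate controls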
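Assay system: GST-tagged human GSK3beta kinase, cell-free; Input: 1.6 ng GSK3beta; Medium: Tris/MgCl2 kinase buffer; Timing: 60 min enzyme reaction, room temperature; Signal: ADP-Glo luminescence quantifying ADP generated by kinase; Evaluation: score relative to plate controls; Benchmarks: DMSO neutral wells and GW8510 at 20 µM as positive.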
A number is an active result; – = inactive; · = no result shown. Compounds with a hit are over-represented: about 1.1% of the library has one in this group of screens.

SMILES	SR-BI HDL uptake	CDK5 inh	GSK3A inh	SR-BI uptake up	GSK3beta inhib
COc1cccc(/C=N/NC(=O)c2c(C)nc3ccc(Cl)cn23)c1O	120	–	–	–	–
O=C(N/N=C/c1cc([N+](=O)[O-])ccc1O)c1cccc(N2CCCC2=O)c1	117	–	–	–	–
O=C(N/N=C/c1cc([N+](=O)[O-])ccc1O)c1ccc2c(c1)OCCO2	131	–	–	–	–
Cc1c(NC(=O)CSc2nnc3c4ccccc4n(CCc4ccccc4)c3n2)c(=O)n(-c2ccccc2)n1C	81.6	–	·	–	–
COc1ccc(OCC(O)CN2CCC(CN3C(=O)c4cccc5cccc(c45)C3=O)CC2)cc1 (configuration not stated)	77.1	–	–	–	–
CCOc1ccccc1/C=N/NC(=O)Cc1csc(Nc2cccc(C(F)(F)F)c2)n1	·	–	–	·	–
COc1ccc(-c2[nH]ncc2N=Nc2ccccc2)cc1	–	–	–	–	–
CCOC(=O)c1sc(=NC(=O)c2ccc(C)cc2)n(C)c1C	–	–	–	–	–
CC(=O)Nc1sc(C)c(C)c1C(=O)OCC(=O)N(Cc1ccccc1)C(C)C	–	–	–	–	·
O=C(NN=C1c2ccccc2-c2ccccc21)c1cccc(Br)c1	–	–	–	–	–
CC1N(C)c2cc(NC(=O)c3ccco3)ccc2C1(C)C (configuration not stated)	–	–	–	139	–
CCCCN1C(=O)/C(=C/C=C2\N(C)c3ccccc3C2(C)C)SC1=S	·	·	–	·	–
CCN(CC)S(=O)(=O)c1cccc(NC(=O)c2ccc(C#N)cc2)c1	77	–	–	–	–
O=[N+]([O-])c1cccc(-c2ccc(/C=N/Nc3nc(N4CCCCC4)nc(N4CCCCC4)n3)o2)c1	84	–	–	–	–
CCOC(=O)C1CCN(CC(O)COc2ccc(S(=O)(=O)N3CCCC3)cc2[N+](=O)[O-])CC1 (configuration not stated)	–	–	·	–	·
Cc1cccc(N2C(=O)CC(SC(=Nc3ccccc3)Nc3ccccc3)C2=O)c1 (configuration not stated)	74	–	·	–	–
CC(C)c1ccc(NC(=O)C2CCN(S(=O)(=O)c3ccc4c(c3)C(C)(C)C(=O)N4C)CC2)cc1	·	–	–	·	–
COc1cc(OC)c(OC)cc1/C=N/NC(=O)CCc1c(C)n[nH]c1C	–	–	–	–	–
CNc1nc(N/N=C/c2cc([N+](=O)[O-])ccc2F)nc(Nc2ccccc2)n1	75	–	·	–	·
O=C(Nc1ccc(Cl)c(S(=O)(=O)N2CCOCC2)c1)c1cc(-c2ccccn2)nc2ccccc12	83	–	–	–	–
Cc1cc(Br)ccc1OCC(=O)NNC(=O)c1ccc(NC(=O)C2CC2)cc1	–	–	–	–	–
O=c1[nH]c(C2CCN(S(=O)(=O)c3ccc4c(c3)OCCO4)CC2)nc2c1nnn2Cc1cccc(F)c1	·	–	–	·	–
Cc1nn(-c2ccc(N3CCCCC3)nn2)c(C)c1CCC(=O)Nc1cc(F)ccc1F	72	–	–	–	–
O=C(N/N=C/c1ccccc1[N+](=O)[O-])c1ccc2c(c1)OCCO2	·	–	–	·	–
O=C(c1ccc(Cl)c(S(=O)(=O)N2CCc3ccccc32)c1)N1CCN(c2ccccc2O)CC1	–	–	–	–	·
SMILES	SR-BI HDL uptake	CDK5 inh	GSK3A inh	SR-BI uptake up	GSK3beta inhib
Cc1ccc(Cn2cc(/C=N/NC(=O)Cc3nnc(NC(=O)c4ccc(C)cc4)s3)c3ccccc32)cc1	77.5	–	–	–	–
COC(=O)C1CSC(c2ccc(Cl)cc2)N1C(=O)c1ccccc1 (configuration not stated)	–	–	–	–	–
O=C(NNC(=O)c1ccccc1O)c1ccc(Cl)c(S(=O)(=O)N2CCc3ccccc32)c1	117.5	–	–	–	–
CN(c1ccccc1)S(=O)(=O)c1cccc(NC(=O)c2cccc(C#N)c2)c1	–	–	–	–	·
Cc1nc(C)c(-c2nnc(-c3ccccc3Cl)o2)cc1C(=O)NN	·	–	–	·	–
Nc1nc(Nc2cccc(Cl)c2)nc(NCCO)c1[N+](=O)[O-]	–	58.4	72.6	–	-50.4
CCOc1ccc(C(=O)Nc2ccc(N3CCN(C(C)=O)CC3)cc2)cc1[N+](=O)[O-]	72	–	–	–	–
Cc1cc(C)cc(NC(=O)CCn2c(=O)c3cccn3c3ccccc32)c1	81.2	·	–	–	–
